According to ChEMBL document CHEMBL1138485, “Discovery of inducible nitric oxide synthase (iNOS) inhibitor development candidate KD7332, part 1: Identification of a novel, potent, and selective series of quinolinone iNOS dimerization inhibitors that are orally active in rodent pain models” (J Med Chem, 2009):
pEC50: −log10 of the molar value.

Tests used:
[1] = target: Nitric oxide synthase, inducible (Homo sapiens, UniProt P35228); assay: Inhibition of human iNOS expressed in HEK293 cells assessed as NO production by transient transfection assay; type: cell-based
In short: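 HEK293 cells grown to ~70% confluence in DMEM/10% FBS with pen/strep. Cells transiently transfected with 10 µg human or murine iNOS plasmid (Fugene 6), 4 h at 37 °C, 10% CO2. Trypsinized, plated at 5 × 10⁵ cells/mL and dosed at once; 1400W 100 µM final as positive control. After 18 h, NO read as DAN fluorescence (10 µg/mL, 20 min RT, then NaOH). EC50 from 3 runs, 10-point curves, n = 8/point.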

[2] = target: T1, Nitric oxide synthase 3 (Homo sapiens, UniProt P29474); assay: Inhibition of human eNOS expressed in HEK293 cells assessed as NO production by transient transfection assay; type: cell-based
T1 sequence (P29474 whole entry): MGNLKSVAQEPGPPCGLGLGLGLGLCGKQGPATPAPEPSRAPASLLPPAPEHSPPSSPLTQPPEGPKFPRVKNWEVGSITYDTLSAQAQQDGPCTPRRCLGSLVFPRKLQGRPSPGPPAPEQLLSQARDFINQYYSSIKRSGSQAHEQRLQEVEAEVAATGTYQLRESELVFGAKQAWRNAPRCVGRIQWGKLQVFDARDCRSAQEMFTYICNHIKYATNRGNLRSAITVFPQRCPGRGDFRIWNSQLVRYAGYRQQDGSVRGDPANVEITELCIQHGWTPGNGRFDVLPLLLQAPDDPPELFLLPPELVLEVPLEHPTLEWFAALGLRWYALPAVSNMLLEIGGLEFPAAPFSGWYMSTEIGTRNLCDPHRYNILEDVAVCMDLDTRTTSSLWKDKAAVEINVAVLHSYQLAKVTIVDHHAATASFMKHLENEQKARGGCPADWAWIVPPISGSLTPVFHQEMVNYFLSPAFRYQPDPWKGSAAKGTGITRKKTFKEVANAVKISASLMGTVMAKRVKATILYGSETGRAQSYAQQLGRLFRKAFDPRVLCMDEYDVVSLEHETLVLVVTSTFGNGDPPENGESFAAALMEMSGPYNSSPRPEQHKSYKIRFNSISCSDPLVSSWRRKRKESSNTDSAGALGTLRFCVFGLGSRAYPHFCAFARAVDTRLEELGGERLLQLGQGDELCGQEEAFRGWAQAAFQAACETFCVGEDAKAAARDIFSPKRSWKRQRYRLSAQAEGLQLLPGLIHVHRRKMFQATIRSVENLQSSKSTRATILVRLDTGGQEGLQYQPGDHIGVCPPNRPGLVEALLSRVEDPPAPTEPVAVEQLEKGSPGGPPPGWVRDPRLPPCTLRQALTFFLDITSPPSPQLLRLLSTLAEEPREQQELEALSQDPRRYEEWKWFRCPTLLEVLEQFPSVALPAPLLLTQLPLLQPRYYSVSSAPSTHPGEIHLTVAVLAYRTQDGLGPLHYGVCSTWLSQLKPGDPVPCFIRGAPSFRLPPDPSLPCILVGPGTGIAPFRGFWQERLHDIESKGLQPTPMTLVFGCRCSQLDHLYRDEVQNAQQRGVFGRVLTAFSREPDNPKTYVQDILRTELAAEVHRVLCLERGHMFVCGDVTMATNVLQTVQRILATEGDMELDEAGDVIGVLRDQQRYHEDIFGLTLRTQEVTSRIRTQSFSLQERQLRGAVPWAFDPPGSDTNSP
In short: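 HEK293 cells grown to ~70% confluence in DMEM/10% FBS with pen/strep, transfected with 15 µg human eNOS plasmid plus Fugene 6 (3:1 µL:µg), 4 h at 37 °C, 10% CO2. Cells replated at 5 × 10⁵/mL, compound added at once, 24 h incubation, then A23187 (83 nM final). After 18 h, NO read by DAN fluorescence.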

[3] = target: Nitric oxide synthase 1 (Homo sapiens, UniProt P29475); assay: Inhibition of human nNOS expressed in HEK293 cells assessed as NO production by transient transfection assay; type: cell-based
[4] = tested on: Mus musculus; assay: Reduction of plasma nitrate level in LPS-challenged BALB/c mouse at 30 mg/kg, po; type: functional; design: scale not given: the % may be the effect or the level left
In short: (§1)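 Male Balb/c mice were dosed by oral gavage (90% PEG/5% Tween 80/5% PVP + 90% CMC (0.5% w/v)) at t = 0 h, 30 mg/kg for single-dose lines. LPS 10 mg/kg ip in 0.9% NaCl followed immediately. At 6 h, EDTA plasma was taken for nitrate and drug levels. Nitrate reduction is relative to vehicle; ED50 came from full oral dose-response.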

[5] = Drug level in LPS-challenged BALB/c mouse plasma at 30 mg/kg, po after 6 hrs; type: ADME, organism-based; design: dose 30 mg/kg, route oral; in short: as §1
[6] = target: T2, Cytochrome P450 1A2 (Homo sapiens, UniProt P05177); assay: Inhibition of CYP1A2; type: ADME
T2 sequence (P05177 whole entry): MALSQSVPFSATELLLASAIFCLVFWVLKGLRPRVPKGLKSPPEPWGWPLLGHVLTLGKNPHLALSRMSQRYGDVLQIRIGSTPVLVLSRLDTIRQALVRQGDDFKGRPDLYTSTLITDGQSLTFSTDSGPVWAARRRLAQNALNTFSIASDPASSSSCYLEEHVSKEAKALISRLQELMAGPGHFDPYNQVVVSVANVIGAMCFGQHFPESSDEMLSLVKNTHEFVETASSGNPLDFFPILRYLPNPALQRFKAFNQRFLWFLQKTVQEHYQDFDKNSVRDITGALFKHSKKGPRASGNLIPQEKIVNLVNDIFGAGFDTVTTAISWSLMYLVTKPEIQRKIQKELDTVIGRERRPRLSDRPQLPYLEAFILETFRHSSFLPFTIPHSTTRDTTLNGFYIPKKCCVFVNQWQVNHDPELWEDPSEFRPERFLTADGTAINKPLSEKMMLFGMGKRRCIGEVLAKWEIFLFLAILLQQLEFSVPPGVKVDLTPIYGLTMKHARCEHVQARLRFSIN

[7] = target: Cytochrome P450 3A4 (Homo sapiens, UniProt P08684); assay: Inhibition of CYP3A4; type: ADME
[8] = target: Cytochrome P450 2D6 (Homo sapiens, UniProt P10635); assay: Inhibition of CYP2D6; type: ADME
[9] = target: Cytochrome P450 2C19 (Homo sapiens, UniProt P33261); assay: Inhibition of CYP2C19; type: ADME
Chain of Cytochrome P450 2C19 (P33261 whole entry): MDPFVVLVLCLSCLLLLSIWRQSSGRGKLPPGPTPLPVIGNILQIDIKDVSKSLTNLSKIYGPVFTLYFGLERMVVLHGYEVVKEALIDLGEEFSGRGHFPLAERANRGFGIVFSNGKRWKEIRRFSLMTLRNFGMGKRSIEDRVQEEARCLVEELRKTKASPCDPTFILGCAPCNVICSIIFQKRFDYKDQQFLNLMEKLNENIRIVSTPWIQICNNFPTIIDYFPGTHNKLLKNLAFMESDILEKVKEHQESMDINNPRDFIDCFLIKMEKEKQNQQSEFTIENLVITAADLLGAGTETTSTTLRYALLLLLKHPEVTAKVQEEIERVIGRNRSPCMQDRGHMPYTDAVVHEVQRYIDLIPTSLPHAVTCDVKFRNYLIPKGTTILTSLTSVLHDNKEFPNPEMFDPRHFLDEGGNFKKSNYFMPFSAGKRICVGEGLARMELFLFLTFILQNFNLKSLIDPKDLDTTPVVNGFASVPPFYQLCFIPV

Chain of Nitric oxide synthase, inducible (P35228 whole entry): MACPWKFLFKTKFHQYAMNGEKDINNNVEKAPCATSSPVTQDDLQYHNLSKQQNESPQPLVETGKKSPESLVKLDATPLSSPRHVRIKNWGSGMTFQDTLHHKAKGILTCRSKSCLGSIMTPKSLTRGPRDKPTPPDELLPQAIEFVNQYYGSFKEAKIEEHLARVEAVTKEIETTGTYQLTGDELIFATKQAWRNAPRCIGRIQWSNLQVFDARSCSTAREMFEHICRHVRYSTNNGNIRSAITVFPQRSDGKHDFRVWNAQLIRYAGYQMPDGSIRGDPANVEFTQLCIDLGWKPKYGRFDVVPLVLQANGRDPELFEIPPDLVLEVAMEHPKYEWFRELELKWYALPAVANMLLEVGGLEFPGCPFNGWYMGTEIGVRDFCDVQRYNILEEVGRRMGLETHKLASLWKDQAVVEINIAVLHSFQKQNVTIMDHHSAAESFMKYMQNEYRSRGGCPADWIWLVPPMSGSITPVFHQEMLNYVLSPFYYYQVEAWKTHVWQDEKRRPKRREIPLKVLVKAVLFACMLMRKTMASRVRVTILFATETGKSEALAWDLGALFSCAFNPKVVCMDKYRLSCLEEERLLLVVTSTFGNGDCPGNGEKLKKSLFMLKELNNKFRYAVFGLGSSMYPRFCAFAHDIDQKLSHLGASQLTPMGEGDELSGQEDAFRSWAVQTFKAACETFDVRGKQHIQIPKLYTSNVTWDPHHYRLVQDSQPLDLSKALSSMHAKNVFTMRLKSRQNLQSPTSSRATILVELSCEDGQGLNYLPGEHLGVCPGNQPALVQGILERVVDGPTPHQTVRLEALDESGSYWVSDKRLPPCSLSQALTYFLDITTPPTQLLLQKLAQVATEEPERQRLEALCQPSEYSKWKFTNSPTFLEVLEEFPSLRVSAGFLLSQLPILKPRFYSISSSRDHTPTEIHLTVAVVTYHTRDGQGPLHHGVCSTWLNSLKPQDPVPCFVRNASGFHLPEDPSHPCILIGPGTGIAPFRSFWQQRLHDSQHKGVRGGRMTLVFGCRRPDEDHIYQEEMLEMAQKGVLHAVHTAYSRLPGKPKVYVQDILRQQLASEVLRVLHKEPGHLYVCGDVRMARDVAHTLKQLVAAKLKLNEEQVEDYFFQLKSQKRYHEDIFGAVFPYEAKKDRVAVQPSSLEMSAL
Chain of Nitric oxide synthase 1 (P29475 whole entry): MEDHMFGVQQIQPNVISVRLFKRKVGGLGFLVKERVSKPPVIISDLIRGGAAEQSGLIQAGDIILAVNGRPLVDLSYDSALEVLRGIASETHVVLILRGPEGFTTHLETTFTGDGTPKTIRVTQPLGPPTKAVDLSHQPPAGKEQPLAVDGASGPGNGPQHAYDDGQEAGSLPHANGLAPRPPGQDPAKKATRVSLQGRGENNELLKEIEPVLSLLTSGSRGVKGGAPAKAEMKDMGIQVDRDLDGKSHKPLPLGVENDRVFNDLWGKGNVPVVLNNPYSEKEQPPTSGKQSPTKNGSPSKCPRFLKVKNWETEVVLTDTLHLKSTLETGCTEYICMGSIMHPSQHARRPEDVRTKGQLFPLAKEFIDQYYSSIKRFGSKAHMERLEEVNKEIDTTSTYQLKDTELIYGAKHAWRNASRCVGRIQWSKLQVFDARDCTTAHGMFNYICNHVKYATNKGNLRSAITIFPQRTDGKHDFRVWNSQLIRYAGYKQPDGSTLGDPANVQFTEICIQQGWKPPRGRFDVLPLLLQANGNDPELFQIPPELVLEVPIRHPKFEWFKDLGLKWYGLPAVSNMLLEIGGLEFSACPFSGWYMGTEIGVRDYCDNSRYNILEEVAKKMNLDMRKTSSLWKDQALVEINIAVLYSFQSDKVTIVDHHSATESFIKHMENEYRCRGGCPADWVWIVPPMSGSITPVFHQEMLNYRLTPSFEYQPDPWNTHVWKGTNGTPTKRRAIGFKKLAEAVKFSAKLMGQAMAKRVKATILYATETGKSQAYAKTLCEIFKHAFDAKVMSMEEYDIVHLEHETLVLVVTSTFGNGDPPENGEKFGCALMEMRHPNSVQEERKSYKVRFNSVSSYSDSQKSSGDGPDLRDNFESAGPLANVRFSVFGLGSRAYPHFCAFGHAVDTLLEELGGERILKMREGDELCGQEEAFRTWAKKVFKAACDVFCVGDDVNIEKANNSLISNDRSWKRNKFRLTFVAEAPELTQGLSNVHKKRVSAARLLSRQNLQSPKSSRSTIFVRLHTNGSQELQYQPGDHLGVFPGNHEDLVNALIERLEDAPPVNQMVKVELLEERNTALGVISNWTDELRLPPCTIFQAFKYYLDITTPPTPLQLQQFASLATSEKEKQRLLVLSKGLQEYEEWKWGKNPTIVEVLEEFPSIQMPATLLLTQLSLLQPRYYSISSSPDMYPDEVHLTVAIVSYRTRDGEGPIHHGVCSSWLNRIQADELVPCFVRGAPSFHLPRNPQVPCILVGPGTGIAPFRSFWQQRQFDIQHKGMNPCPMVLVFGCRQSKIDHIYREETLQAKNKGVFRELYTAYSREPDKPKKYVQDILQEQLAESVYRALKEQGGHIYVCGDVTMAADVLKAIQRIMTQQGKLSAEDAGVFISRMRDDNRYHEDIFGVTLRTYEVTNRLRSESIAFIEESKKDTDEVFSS
Chain of Cytochrome P450 2D6 (P10635 whole entry): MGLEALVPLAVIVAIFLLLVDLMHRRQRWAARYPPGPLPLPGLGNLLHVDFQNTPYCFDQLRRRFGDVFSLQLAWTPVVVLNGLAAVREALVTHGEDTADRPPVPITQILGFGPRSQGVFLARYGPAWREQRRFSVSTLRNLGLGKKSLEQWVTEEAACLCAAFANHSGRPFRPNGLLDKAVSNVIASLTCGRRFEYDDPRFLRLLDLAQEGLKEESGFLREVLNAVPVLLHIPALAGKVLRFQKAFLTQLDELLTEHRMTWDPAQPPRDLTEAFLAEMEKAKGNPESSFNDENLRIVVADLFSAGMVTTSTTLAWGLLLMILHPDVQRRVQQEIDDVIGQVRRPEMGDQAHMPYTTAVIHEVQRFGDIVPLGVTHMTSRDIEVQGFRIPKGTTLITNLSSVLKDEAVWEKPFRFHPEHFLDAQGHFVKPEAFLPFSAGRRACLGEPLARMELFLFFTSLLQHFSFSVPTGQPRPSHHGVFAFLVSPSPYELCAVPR
Chain of Cytochrome P450 3A4 (P08684 whole entry): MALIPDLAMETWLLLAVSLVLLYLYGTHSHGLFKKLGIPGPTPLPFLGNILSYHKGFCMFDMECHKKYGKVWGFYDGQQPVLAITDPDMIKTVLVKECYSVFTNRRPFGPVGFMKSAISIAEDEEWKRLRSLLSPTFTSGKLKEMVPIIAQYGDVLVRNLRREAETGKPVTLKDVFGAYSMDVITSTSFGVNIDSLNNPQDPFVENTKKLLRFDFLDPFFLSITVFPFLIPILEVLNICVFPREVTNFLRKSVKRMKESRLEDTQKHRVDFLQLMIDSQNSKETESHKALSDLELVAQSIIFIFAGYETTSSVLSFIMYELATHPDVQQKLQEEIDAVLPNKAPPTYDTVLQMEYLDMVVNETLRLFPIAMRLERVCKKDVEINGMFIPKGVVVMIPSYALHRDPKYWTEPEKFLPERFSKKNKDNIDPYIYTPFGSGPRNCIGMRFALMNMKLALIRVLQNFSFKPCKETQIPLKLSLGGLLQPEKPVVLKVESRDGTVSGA

Structure (SMILES) | pEC50 [1] | pEC50 [2] | pEC50 [3] | Activity [4] | concentration at 6 h [5] | pEC50 [6] | pEC50 [7] | pEC50 [8] | pEC50 [9]
CC(C)C(=O)N(Cc1cc(=O)[nH]c2c(F)cccc12)c1cccc(Cl)c1 | 6.80 | < 4.00 | 5.54 | 6% | 21 ng/mL | < 4.00 | 5.12 | < 4.00 | 4.38
Cc1ncsc1C(=O)N(Cc1cc(=O)[nH]c2c(F)c(F)ccc12)c1cccc(Cl)c1 | 8.70 | 5.52 | 6.92 | 62% | 8 ng/mL | 4.28 | 5.31 | < 4.00 | 4.72
Cc1ncsc1C(=O)N(Cc1c[n+]([O-])cc2c(F)c(F)ccc12)c1cccc(Cl)c1 | 7.72 | 4.47 | 5.49 | 10% | 20 ng/mL | < 4.00 | 5.74 | < 4.00 | 4.03
Cc1ncsc1C(=O)N(Cc1cc(=O)[nH]c2c(F)cccc12)c1cccc(Cl)c1 | 7.96 | 4.59 | 5.64 | 90% | 77 ng/mL | < 4.00 | 5.15 | < 4.00 | 4.89
Cn1cncc1C(=O)N(Cc1cc(=O)[nH]c2c(F)c(F)ccc12)c1cccc(Cl)c1 | 8.52 | 6.38 | 7.15 | 95% | 18 ng/mL | 4.02 | 5.85 | 4.68 | 4.96
CC1=C(C(=O)N(Cc2cc(=O)[nH]c3c(F)c(F)ccc23)c2cccc(Cl)c2)CNCC1 | 7.96 | 5.60 | 6.54 | 95% | 63 ng/mL | < 4.00 | 5.47 | < 4.00 | 4.52
